# Measured values: ChEMBL document CHEMBL1130234 (J Med Chem, 1997)
# How the values were obtained:
# HaCaT [1] = experiment: Cytotoxic activity (2 uM) was measured by the amount of LDH (mU) release in HaCaT cells.; type: functional, Homo sapiens
# Summary of the method: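 HaCaT cells exposed to test compound at 2 μM; LDH activity (mU) released into the culture medium measured and compared with vehicle control; N = 3.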
# [2] = target: T1, Arachidonate 5-lipoxygenase (Bos taurus, UniProt Q9BEG3); experiment: 5-LO inhibitory activity was determined by inhibition of LTB4 biosynthesis in bovine polymorphonuclear leukocytes (PMNL); type: functional, cell-based
# T1 sequence (Q9BEG3 whole entry): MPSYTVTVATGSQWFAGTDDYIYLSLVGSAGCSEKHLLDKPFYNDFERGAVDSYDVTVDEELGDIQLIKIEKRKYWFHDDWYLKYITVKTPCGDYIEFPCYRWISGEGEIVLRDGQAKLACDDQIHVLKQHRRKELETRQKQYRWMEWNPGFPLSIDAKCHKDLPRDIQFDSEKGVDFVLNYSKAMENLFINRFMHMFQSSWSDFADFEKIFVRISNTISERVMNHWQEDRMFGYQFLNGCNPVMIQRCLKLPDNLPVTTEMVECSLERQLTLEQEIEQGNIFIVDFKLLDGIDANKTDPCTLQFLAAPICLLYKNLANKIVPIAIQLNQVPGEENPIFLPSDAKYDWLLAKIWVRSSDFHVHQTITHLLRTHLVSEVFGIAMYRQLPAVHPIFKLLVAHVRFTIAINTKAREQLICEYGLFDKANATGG
# Summary of the method: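 LTB4 biosynthesis measured in bovine polymorphonuclear leukocytes, with NDGA as the standard inhibitor; N = 3 or more, significance versus control at P < 0.01.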
# HaCaT [3] = experiment: Antiproliferative (inhibition of cell growth) activity against HaCaT cells (human keratinocyte line); type: functional, cell-based
# Summary of the method: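 HaCaT human keratinocytes treated for 48 h. Proliferation assessed by directly counting dispersed cells under a phase-contrast microscope; N = 3, significance versus control at P < 0.01.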
# [4] = Partition coefficient (logP); type: physicochemical; conditions: octanol/water
# [5] = Antioxidant potential was assessed from reducing activity against 2,2,di-phenyl-1-picrylhydrazyl.
SMILES,LDH (HaCaT [1]) [mU],IC50 [2] [µM],IC50 (HaCaT [3]) [µM],logP [4],kDPPH [5] [M⁻¹ s⁻¹]
c1ccc2cc3ccccc3cc2c1,131,> 30,> 5,,
COC(=O)c1cc(O)c2c(c1)Cc1cccc(O)c1C2=O,340,> 30,0.7,4.54,> 100
O=C1c2c(O)cccc2Cc2cccc(O)c21 [ANTHRALIN],294,,,,24.2
O=C1c2c(O)cccc2C(C(=O)c2ccccc2)c2cccc(O)c21,,,> 5,3.81,
O=C1c2cccc(O)c2Cc2c(O)cccc21,144,4,> 5,2.17,< 2
COc1cccc2c1C(=O)c1c(O)cccc1C2,179,,3.1,3.44,4.6
O=C1c2cccc(O)c2Cc2cccc(O)c21,191,,4.3,3.51,13.5
O=C1c2c(Cl)cccc2Cc2cccc(Cl)c21,,4,> 5,3.51,< 2
O=C1c2c(O)cccc2C(SCc2ccccc2)c2cccc(O)c21,,> 30,,4.87,> 100
O=C1c2cccc(O)c2C(=O)c2c(O)cccc21 [DANTHRON],170,> 30,> 5,4.16,< 2
O=C1c2c(O)cccc2C(Cc2ccccc2)(Cc2ccccc2)c2cccc(O)c21,167,> 30,> 5,4.33,< 2
CCC1c2cccc(O)c2C(=O)c2c(O)cccc21,161,> 30,> 5,4.37,< 2
O=C1c2c(O)cccc2Cc2cc(CO)cc(O)c21,376,30,0.7,3.37,20.1
CCSC1c2cccc(O)c2C(=O)c2c(O)cccc21,,> 30,,2.97,> 100
O=C1c2ccccc2Cc2cccc(O)c21,170,13,> 5,3.99,9.6
O=Cc1ccc2c(c1O)C(=O)c1c(O)cccc1C2,,6,> 5,4.06,> 100
COc1cccc2c1C(=O)c1c(cccc1OC)C2,144,> 30,> 5,3.88,
O=C(O)c1cc(O)c2c(c1)Cc1cccc(O)c1C2=O,,3,> 5,2.96,> 100
COC1c2cccc(O)c2C(=O)c2c(O)cccc21,146,> 30,1.1,3.96,
Cc1cc(O)c2c(c1)Cc1cc(O)cc(O)c1C2=O [EMODIN ANTHRONE],114,,> 5,3.9,21.4
CN(C)C=C1c2cccc(O)c2C(=O)c2c(O)cccc21,,21,2.1,3.18,16.2
O=C1c2c(O)cccc2C(O)c2cccc(O)c21,,> 30,> 5,2.91,< 2

SMILES,LDH (HaCaT [1]) [mU],IC50 [2] [µM],IC50 (HaCaT [3]) [µM],logP [4],kDPPH [5] [M⁻¹ s⁻¹]
Cc1cc(O)c2c(c1)Cc1cccc(O)c1C2=O,211,> 30,1.5,4.8,15.3
CC(C)=CCc1c(C)c(CC=C(C)C)c2c(c1O)C(=O)c1c(O)cc(O)c(CC=C(C)C)c1C2 [HARUNGANOL B],,> 30,> 5,8.01,3.1
O=C(c1ccccc1)c1cccc2c1C(=O)c1c(O)cccc1C2,,27,4.3,3.99,39.6
O=CC1c2cccc(O)c2C(=O)c2c(O)cccc21,124,,1.9,2.79,< 2
O=C1c2cccc(OCc3ccccc3)c2Cc2c(OCc3ccccc3)cccc21,,,> 5,5.73,3.2
"O=C(c1ccccc1O)c1ccccc1O [2,2'-DIHYDROXYBENZPHENONE]",,> 30,> 5,2.66,2.1
O=C1c2ccccc2Cc2ccc(O)c(O)c21,,4,1.9,3.19,41.5
Nc1cccc2c1Cc1ccccc1C2=O,,20,> 5,2.46,15.3
O=C1C=CC(=O)c2c(O)cccc21 [JUGLONE],384,17,0.8,,6.6
Oc1cccc(O)c1O [PYROGALLOL],,4,> 5,1.19,> 100
c1ccc2c(c1)Cc1ccccc1C2,,> 30,> 5,4.06,
CCCCc1ccc2c(c1O)C(=O)c1c(O)cccc1C2,,> 30,> 5,5.89,6.5
CCC(=O)c1ccc2c(c1O)C(=O)c1c(O)cccc1C2,,,3.3,4.59,> 100
Nc1cccc2c1C(=O)c1ccccc1C2,,28,> 5,2.45,50.5
O=C1c2c(O)cccc2C(Br)c2cccc(O)c21,,> 30,> 5,3.94,12.7
O=C1c2c(O)cccc2C(OCc2ccccc2)c2cccc(O)c21,,> 30,3.8,4.25,
CC(C)=CCc1c(C)cc(O)c2c1Cc1c(CC=C(C)C)c(O)cc(O)c1C2=O,,25,> 5,6.56,8.2
COc1cccc2c1Cc1c(O)cccc1C2=O,141,,> 5,2.6,< 2
O=C1C=CC(=O)c2c(O)ccc(O)c21 [NAPHTHAZALIN],247,,0.7,3.7,41.5
N#Cc1ccc2c(c1O)C(=O)c1c(O)cccc1C2,,8,4.2,3.16,> 100
O=C1c2c(O)cccc2C([C@@H]2O[C@H](CO)[C@@H](O)[C@H](O)[C@H]2O)c2cc(CO)cc(O)c21 (some centres not stated) [ALOIN],,> 30,> 5,1.83,< 2
O=C1c2cccc(Cl)c2Cc2c(Cl)cccc21,,,2.1,5.05,3.4
